In ChEMBL document CHEMBL4266005, “Discovery of a Biologically Active Bromodomain Inhibitor by Target-Directed Dynamic Combinatorial Chemistry” (ACS Med Chem Lett, 2018):
The source made the active and inactive calls. The rule behind the calls is not given here.

Experiments:
Trypanosoma cruzi [1] = assay: Antitrypanosomal activity against Trypanosoma cruzi Dm28c epimastigotes infected in African green monkey Vero cells after 72 hrs by CPRG/Nonidet reagent based beta-galactosidase reporter gene assay; format: functional, organism-based
Procedure, shortened: (§1)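 β-Galactosidase-expressing parasites were exposed to 0–200 μM of compound. Growth inhibition was read from β-galactosidase activity, and IC50 was obtained by nonlinear regression of activity against concentration.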

Trypanosoma cruzi [2] = assay: Antitrypanosomal activity against Trypanosoma cruzi Dm28c trypomastigotes infected in African green monkey Vero cells after 24 hrs by CPRG/Nonidet reagent based beta-galactosidase reporter gene assay; format: functional, organism-based; procedure, shortened: as §1
Trypanosoma cruzi [3] = assay: Antitrypanosomal activity against Trypanosoma cruzi Dm28c amastigotes infected in African green monkey Vero cells after 48 hrs by CPRG/Nonidet reagent based beta-galactosidase reporter gene assay; format: functional, organism-based; procedure, shortened: as §1
Vero = assay: Cytotoxicity against African green monkey Vero cells after 72 hrs by MTT assay; format: cell-based; settings: Chlorocebus sabaeus
Trypanosoma cruzi [4] = assay: Binding affinity to recombinant Trypanosoma cruzi His/haemaglutinin-tagged BDF3 expressed in Escherichia coli BL21 assessed as compound amplification factor at 75 uM by LC-MS based dynamic combinatorial chemistry analysis
Procedure, shortened: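 A dynamic acylhydrazone library was built from six aldehydes and four acylhydrazides (75 μM each) in 100 mM ammonium acetate, pH 6.5, with 3.75 mM aniline. It reached constant composition by about 10 h and was run with or without 100 μM recombinant TcBDF3. Amplification factor is the LC–MS peak area with template divided by the area without template.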

Trypanosoma cruzi [5] = assay: Binding affinity to recombinant Trypanosoma cruzi His/haemaglutinin-tagged BDF3 expressed in Escherichia coli BL21 at 100 uM by fluorescence spectra analysis
Procedure, shortened: (§2)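 Intrinsic tryptophan (W117) fluorescence spectra were recorded for 10 μM recombinant TcBDF3 in 100 mM ammonium acetate, pH 6.5, alone and with increasing ligand; building blocks were tested at 100 μM. Quenching was analyzed by Stern–Volmer, modified Stern–Volmer and double-logarithmic plots, and Kd came from the double-logarithmic plot.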

Trypanosoma cruzi [6] = assay: Binding affinity to recombinant Trypanosoma cruzi His/haemaglutinin-tagged BDF3 expressed in Escherichia coli BL21 assessed as change in melting temperature by SYPRO orange based thermal shift assay
Trypanosoma cruzi [7] = assay: (§3) Binding affinity to recombinant Trypanosoma cruzi His/haemaglutinin-tagged BDF3 expressed in Escherichia coli BL21 by fluorescence spectra analysis; procedure, shortened: as §2
Trypanosoma cruzi [8] = assay: Antitrypanosomal activity against Trypanosoma cruzi Dm28c […] infected in African green monkey Vero cells at 25 uM after 48 hrs by CPRG/Nonidet reagent based beta-galactosidase reporter gene assay; format: functional, organism-based
[9] = Selectivity index, ratio of IC50 for African green monkey Vero cells to IC50 for Trypanosoma cruzi Dm28c amastigotes infected in African green monkey Vero cells; format: toxicity; settings: read-out: Ratio IC50
Procedure, shortened: (§4)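 Selectivity index is the Vero cell toxicity IC50 divided by the IC50 against the relevant extracellular or intracellular parasite form.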

Trypanosoma cruzi [10] = assay: Binding affinity to recombinant Trypanosoma cruzi His/haemaglutinin-tagged BDF3 Y123A/L130A double mutant expressed in Escherichia coli BL21 by LC-MS based dynamic combinatorial chemistry analysis
Procedure, shortened: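 Dynamic library of six aldehydes and four acylhydrazides (75 μM each) in 100 mM ammonium acetate, pH 6.5, with 3.75 mM aniline, equilibrated about 10 h, with and without 100 μM recombinant protein. Read-out: LC–MS peak areas. Amplification factor = peak area in templated library ÷ peak area in untemplated library.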

Trypanosoma cruzi [11] = assay: Binding affinity to recombinant Trypanosoma cruzi His/haemaglutinin-tagged BDF3 expressed in Escherichia coli BL21 assessed as change in melting temperature at 10 uM by SYPRO orange based thermal shift assay
[12] = Selectivity index, ratio of IC50 for African green monkey Vero cells to IC50 for Trypanosoma cruzi Dm28c trypomastigotes infected in African green monkey Vero cells; format: toxicity; settings: read-out: Ratio IC50; procedure, shortened: as §4
Trypanosoma cruzi [13] = assay: Binding affinity to recombinant Trypanosoma cruzi His/haemaglutinin-tagged BDF3 Y123A/L130A double mutant expressed in Escherichia coli BL21 by fluorescence spectra analysis
Procedure, shortened: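 Intrinsic tryptophan fluorescence of 10 μM recombinant protein in 100 mM ammonium acetate, pH 6.5, measured with and without the hydrazone dynamic library. Maximum emission was normalized and compared.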

[14] = Selectivity index, ratio of IC50 for African green monkey Vero cells to IC50 for Trypanosoma cruzi Dm28c epimastigotes infected in African green monkey Vero cells; format: toxicity; settings: read-out: Ratio IC50; procedure, shortened: as §4
Trypanosoma cruzi [15] = assay: Binding affinity to recombinant Trypanosoma cruzi His/haemaglutinin-tagged BDF3 Y123A/L130A double mutant expressed in Escherichia coli BL21 assessed as change in melting temperature at 10 uM by SYPRO orange based thermal shift assay
[16] = as §3; procedure, shortened: as §2

Compound	fold change (FC) (Trypanosoma cruzi [4])	other results
O=C(Cn1ccnc1[N+](=O)[O-])NCc1ccccc1 [BENZNIDAZOLE]	–	IC50 (Trypanosoma cruzi [1]): 18.2 µM; IC50 (Trypanosoma cruzi [2]): 27.1 µM; IC50 (Trypanosoma cruzi [3]): 3.92 µM; IC50 (Vero): 30.2 µM
O=C(O)c1ccc(/C=N/NC(=O)c2ccco2)cc1	< 1	–
COc1cc(/C=N/NC(=O)c2ccco2)cc(OC)c1OC	< 1	–
O=C(N/N=C/CCC/C=N/NC(=O)c1cccs1)c1cccs1	1.5 to 2	–
O=C(N/N=C/CCC/C=N/NC(=O)c1cccs1)c1ccncc1	< 1	–
O=C(N/N=C/CCC/C=N/NC(=O)c1ccncc1)c1ccccc1	< 1	–
O=C(O)c1ccc(/C=N/NC(=O)c2cccs2)cc1	< 1	–
O=C(N/N=C/CCC/C=N/NC(=O)c1cccs1)c1ccco1	< 1	–
O=C(N/N=C/c1ccc(CO)o1)c1ccncc1	< 1	–
O=C(N/N=C/c1ccc(CO)o1)c1cccs1	< 1	–
O=C(N/N=C/CCC/C=N/NC(=O)c1ccccc1)c1ccccc1	< 1	–
O=C(N/N=C/CCC/C=N/NC(=O)c1ccncc1)c1ccncc1	< 1	–
O=C(N/N=C/CCC/C=N/NC(=O)c1ccco1)c1ccncc1	< 1	–
COc1cc(/C=N/NC(=O)c2ccccc2)ccc1O	1.5 to 2	–
O=C(N/N=C/CCC/C=N/NC(=O)c1cccs1)c1ccccc1	< 1	–
O=C(O)c1ccc(/C=N/NC(=O)c2ccncc2)cc1	< 1	–
COc1cc(/C=N/NC(=O)c2ccncc2)cc(OC)c1OC	< 1	–

Compound	fold change (FC) (Trypanosoma cruzi [4])	other results
NNC(=O)c1cccs1	–	Activity (Trypanosoma cruzi [5]): inactive
COc1cc(/C=N/NC(=O)c2cccs2)cc(OC)c1OC	1.2	Activity (Trypanosoma cruzi [6]): Active; Activity (Trypanosoma cruzi [7]): Active; Activity (Trypanosoma cruzi [8]): Active
COc1cc(C=O)ccc1O	–	Activity (Trypanosoma cruzi [5]): inactive
O=C(N/N=C/CCC/C=N/NC(=O)c1ccco1)c1ccco1	< 1	–
O=C(N/N=C/c1ccc(CO)o1)c1ccco1	< 1	–
O=C(N/N=C/[C@H](O)[C@H](O)[C@H](O)[C@@H](O)CO)c1ccccc1	1.5 to 2	–
O=C(O)c1ccc(/C=N/NC(=O)c2ccccc2)cc1	< 1	–
O=C(N/N=C/c1ccc(CO)o1)c1ccccc1	< 1	–
O=C(N/N=C/CCC/C=N/NC(=O)c1ccco1)c1ccccc1	< 1	–
O=C(N/N=C/[C@H](O)[C@H](O)[C@H](O)[C@@H](O)CO)c1ccncc1	1.5 to 2	–
COc1cc(/C=N/NC(=O)c2ccccc2)cc(OC)c1OC	< 1	–
COc1cc(/C=N/NC(=O)c2cccs2)ccc1O	2.4	selectivity ratio [9]: > 15; Activity (Trypanosoma cruzi [10]): inactive; IC50 (Trypanosoma cruzi [1]): 23 µM; IC50 (Trypanosoma cruzi [2]): 17.8 µM; ΔTm (Trypanosoma cruzi [11]): 3.43 °C; selectivity ratio [12]: > 11; Activity (Trypanosoma cruzi [13]): inactive; IC50 (Trypanosoma cruzi [3]): 13.1 µM; IC50 (Vero): > 200 µM; selectivity ratio [14]: > 9; ΔTm (Trypanosoma cruzi [15]): 0.4 °C; Kd [16]: 1.7 µM
O=C(N/N=C/[C@H](O)[C@H](O)[C@H](O)[C@@H](O)CO)c1cccs1	< 1	–
COc1cc(/C=N/NC(=O)c2ccncc2)ccc1O	< 1	–
COc1cc(/C=N/NC(=O)c2ccco2)ccc1O	1.5 to 2	–
CC1CS(=O)(=O)CCN1/N=C/c1ccc([N+](=O)[O-])o1 (stereo not drawn) [NIFURTIMOX]	–	selectivity ratio [9]: 38; IC50 (Trypanosoma cruzi [1]): 8 µM; IC50 (Trypanosoma cruzi [2]): 7 µM; selectivity ratio [12]: 16; IC50 (Trypanosoma cruzi [3]): 3 µM; IC50 (Vero): 115 µM; selectivity ratio [14]: 14
O=C(N/N=C/[C@H](O)[C@H](O)[C@H](O)[C@@H](O)CO)c1ccco1	< 1	–
